The values that follow come from PubChem BioAssay AID623921 (The Scripps Research Institute Molecular Screening Center, 2012).

Values joined by “and” are separate entries in the source; they are usually repeats but may differ in a detail not shown here. Equal values may be shown once. Active and inactive are the calls of the source.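 How the source made its calls: active means remaining nuclease activity at or below 52% of the solvent-only control; inactive means the rest.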

RecBCD enzyme subunit RecC (Escherichia coli (strain K12)) + RecBCD enzyme subunit RecB (Escherichia coli (strain K12)), sequence (P07648 whole entry, looked up): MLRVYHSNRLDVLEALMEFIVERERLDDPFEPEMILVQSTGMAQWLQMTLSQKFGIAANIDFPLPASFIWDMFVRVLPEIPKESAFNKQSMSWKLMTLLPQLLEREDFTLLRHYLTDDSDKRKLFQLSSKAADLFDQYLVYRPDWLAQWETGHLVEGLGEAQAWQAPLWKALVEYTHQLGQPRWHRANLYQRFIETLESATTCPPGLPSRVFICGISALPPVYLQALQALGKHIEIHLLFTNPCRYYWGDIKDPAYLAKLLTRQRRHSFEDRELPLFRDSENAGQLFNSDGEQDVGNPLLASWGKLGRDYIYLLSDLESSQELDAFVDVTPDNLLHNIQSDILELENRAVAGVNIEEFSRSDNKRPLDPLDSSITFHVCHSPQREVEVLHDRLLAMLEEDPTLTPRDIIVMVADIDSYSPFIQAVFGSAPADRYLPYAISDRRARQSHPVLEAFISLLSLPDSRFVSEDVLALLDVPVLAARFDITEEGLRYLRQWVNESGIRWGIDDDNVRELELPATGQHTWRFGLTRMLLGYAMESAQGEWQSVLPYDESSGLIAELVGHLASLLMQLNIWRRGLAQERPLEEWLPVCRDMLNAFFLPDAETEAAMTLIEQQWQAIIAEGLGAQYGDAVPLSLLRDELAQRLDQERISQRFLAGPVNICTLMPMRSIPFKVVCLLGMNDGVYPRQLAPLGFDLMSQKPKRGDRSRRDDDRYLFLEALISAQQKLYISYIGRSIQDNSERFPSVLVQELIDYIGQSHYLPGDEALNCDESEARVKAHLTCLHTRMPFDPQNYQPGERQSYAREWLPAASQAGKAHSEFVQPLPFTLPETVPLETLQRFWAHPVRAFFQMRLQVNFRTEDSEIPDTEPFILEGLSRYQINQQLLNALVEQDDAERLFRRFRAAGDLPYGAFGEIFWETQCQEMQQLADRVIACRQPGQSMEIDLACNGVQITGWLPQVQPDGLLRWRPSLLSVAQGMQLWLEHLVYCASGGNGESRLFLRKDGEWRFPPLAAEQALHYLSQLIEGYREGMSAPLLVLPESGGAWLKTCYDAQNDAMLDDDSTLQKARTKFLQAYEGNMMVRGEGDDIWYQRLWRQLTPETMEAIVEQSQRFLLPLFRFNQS
RecBCD enzyme subunit RecC (Escherichia coli (strain K12)) + RecBCD enzyme subunit RecB (Escherichia coli (strain K12)), sequence (P08394 whole entry, looked up): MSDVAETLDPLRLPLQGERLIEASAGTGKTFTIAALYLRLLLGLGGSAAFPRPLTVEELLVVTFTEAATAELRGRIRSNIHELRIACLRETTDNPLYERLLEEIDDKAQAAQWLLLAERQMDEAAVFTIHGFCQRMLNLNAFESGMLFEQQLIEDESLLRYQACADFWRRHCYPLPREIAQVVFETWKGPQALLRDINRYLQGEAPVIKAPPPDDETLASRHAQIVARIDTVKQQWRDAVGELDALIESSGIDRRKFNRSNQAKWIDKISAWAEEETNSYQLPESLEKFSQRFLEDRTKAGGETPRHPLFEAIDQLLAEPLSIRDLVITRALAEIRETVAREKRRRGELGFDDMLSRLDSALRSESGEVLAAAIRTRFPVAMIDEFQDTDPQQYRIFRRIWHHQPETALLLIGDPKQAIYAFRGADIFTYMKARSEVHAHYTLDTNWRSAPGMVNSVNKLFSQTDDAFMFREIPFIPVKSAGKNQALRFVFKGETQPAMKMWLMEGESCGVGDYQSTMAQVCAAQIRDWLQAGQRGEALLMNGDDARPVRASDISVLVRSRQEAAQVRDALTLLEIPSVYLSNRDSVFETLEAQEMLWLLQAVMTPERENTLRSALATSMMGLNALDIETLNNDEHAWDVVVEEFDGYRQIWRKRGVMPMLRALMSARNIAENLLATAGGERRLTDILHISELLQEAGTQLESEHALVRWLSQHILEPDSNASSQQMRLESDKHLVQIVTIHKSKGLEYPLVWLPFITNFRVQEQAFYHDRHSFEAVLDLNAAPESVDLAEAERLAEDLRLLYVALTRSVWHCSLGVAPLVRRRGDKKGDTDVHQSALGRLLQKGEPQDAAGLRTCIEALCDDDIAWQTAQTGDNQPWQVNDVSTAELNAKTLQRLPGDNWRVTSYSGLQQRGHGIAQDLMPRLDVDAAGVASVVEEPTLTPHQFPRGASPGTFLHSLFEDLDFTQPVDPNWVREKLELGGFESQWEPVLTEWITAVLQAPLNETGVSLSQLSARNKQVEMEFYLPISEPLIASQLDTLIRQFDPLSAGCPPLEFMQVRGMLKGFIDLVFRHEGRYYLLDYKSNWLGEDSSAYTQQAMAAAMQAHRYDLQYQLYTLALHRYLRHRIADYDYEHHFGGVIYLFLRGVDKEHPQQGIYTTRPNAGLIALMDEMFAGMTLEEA

This assay concerns the target RecBCD enzyme subunit RecC (Escherichia coli (strain K12)) + RecBCD enzyme subunit RecB (Escherichia coli (strain K12)) (UniProt P07648+P08394). Description: purified RecBCD nuclease inhibitors, late-stage follow-up, counter-screen for AddAB inhibitor project, biochemical, radioactivity readout, 100 µM single dose (AID 623921). Particulars: [3H] dsDNA nuclease, TCA-soluble radioactivity, at 100 µM, stronger effect = lower value. The method in brief: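 Test system: purified E. coli RecBCD / Compound: single nominal 100 µM compound dose, 5% DMSO final / Timing: enzyme-compound mix on ice, 20 min reaction at 37 °C / Technique: scintillation counting of acid-soluble tritium after TCA precipitation / Evaluation: remaining nuclease activity as % of DMSO reactions, background-subtracted / Benchmarks: DMSO reactions and no-enzyme background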
(In general: Counterscreens check selectivity or assay interference.)
For the molecule `CCn1cc(C(=O)O)c(=O)c2cc(F)c(N3CCN(C(=S)Nc4cccc(C(F)(F)F)c4)CC3)cc21`, the remaining enzyme activity was 12%.
Then `COC(=O)c1c(-c2ccccc2)csc1NC(=O)c1cnccn1`, with 28%.
With `Cc1ccc(C(=O)Nc2sc3c(c2C#N)CCC3)o1`, the remaining enzyme activity is 84% (inactive).
Then `CCn1cc(C(=O)O)c(=O)c2cnc(N3CCN(C(=S)NCc4ccccc4)CC3)nc21`, with 7%; and `CCn1cc(C(=O)O)c(=O)c2cnc(N3CCN(C(=S)Nc4cccc(C(F)(F)F)c4)CC3)nc21`, with -2%; and `CCn1cc(C(=O)O)c(=O)c2cnc(N3CCN(C(=S)NC)CC3)nc21`, with 35%.
The figure for `N#Cc1c(NC(=O)c2ccccc2C(=O)O)sc2c1CCCC2` is 110% (inactive); for `N#Cc1c(NC(=O)C2CC=CCC2C(=O)O)sc2c1CCC2` (stereo not drawn) it is 77% (inactive).
For `N#Cc1c(NC(=O)c2cccc(F)c2)sc2c1CCCC2`, the remaining enzyme activity was 110% (inactive).
The figure for `CCn1cc(C(=O)O)c(=O)c2cnc(N3CCN(C(=S)Nc4ccccc4C(F)(F)F)CC3)nc21` is 30%; for `CC1CCc2c(sc(NC(=O)c3ccc([N+](=O)[O-])o3)c2C#N)C1` (stereo not drawn) it is 110% (inactive); for `CC1CCc2c(sc(NC(=O)c3cnccn3)c2C#N)C1` (stereo not drawn) it is 83% (inactive).
The figure for `CSc1ncc(Cl)c(C(=O)Nc2sc3c(c2C(=O)NC2CCS(=O)(=O)C2)CCC(C)C3)n1` (stereo not drawn) is 76% (inactive); for `CCn1cc(C(=O)O)c(=O)c2cnc(N3CCN(C(=S)NC(=O)c4cccc(C)c4)CC3)nc21` it is 11%; for `NC(=O)c1c(NC(=O)c2cnccn2)sc2c1CCCC2` it is 85% (inactive).
The figure for `C=CCNC(=S)N1CCN(c2ncc3c(=O)c(C(=O)O)cn(CC)c3n2)CC1` is 63% (inactive); for `Cc1sc(NC(=O)c2cnccn2)c(C(=O)OC(C)C)c1-c1ccccc1` it is 44%; for `N#Cc1c(NC(=O)c2cnccn2)sc2c1CCCCCC2` it is 71% (inactive).
On to `CNC(=O)c1c(NC(=O)c2nc(SCc3ccccc3)ncc2Cl)sc2c1CCCC2`, for which the remaining enzyme activity is 26%.
The figure for `CCn1cc(C(=O)O)c(=O)c2cnc(N3CCN(C(=S)NC(=O)c4cccnc4)CC3)nc21` is 40%.
Consider `CCn1cc(C(=O)O)c(=O)c2cnc(N3CCN(C(=S)Nc4ccccc4)CC3)nc21`, for which the remaining enzyme activity was 23%.
The figure for `CCn1cc(C(=O)O)c(=O)c2cnc(N3CCN(C(=S)Nc4ccccc4Cl)CC3)nc21` is 28%; for `CCn1cc(C(=O)O)c(=O)c2cnc(N3CCN(C(=S)Nc4ccc5c(c4)OCCO5)CC3)nc21` it is 34%.
Then `CCn1cc(C(=O)O)c(=O)c2cnc(N3CCN(C(=S)Nc4ccc5c(c4)OCO5)CC3)nc21`, with 4%.
Take `Cc1sc(NC(=O)c2ccc(Br)o2)c(C#N)c1C`: the remaining enzyme activity is 51%.
Take `Cc1ccc(C(=O)Nc2sc3c(c2C#N)CCCCC3)o1`: the remaining enzyme activity was 106% (inactive).
Then `CCn1cc(C(=O)O)c(=O)c2cnc(N3CCN(C(=O)Nc4ccccc4)CC3)nc21`, with 83% (inactive); and `CCn1cc(C(=O)O)c(=O)c2cnc(N3CCNCC3)nc21`, with 110% (inactive); and `N#Cc1c(NC(=O)c2cnccn2)sc2c1CCCC2`, with 21% and 30%.
With `Nc1c(NC(=O)c2ccc([N+](=O)[O-])o2)sc2c1CCCC2`, the remaining enzyme activity is 98% (inactive).
As to `N#Cc1c(NC(=O)c2ccc([N+](=O)[O-])o2)sc2c1CCCC2`, the remaining enzyme activity was 110% (inactive).
The figure for `CCn1cc(C(=O)O)c(=O)c2cnc(N3CCN(C(=S)NC(=O)c4ccccc4Cl)CC3)nc21` is 58% (inactive); for `CCn1cc(C(=O)O)c(=O)c2cnc(N3CCN(C(=S)Nc4ccc(Cl)cc4)CC3)nc21` it is -1%; for `CSc1ncc(Cl)c(C(=O)Nc2sc3c(c2C#N)CCC(C)C3)n1` (stereo not drawn) it is 88% (inactive).
The figure for `CCn1cc(C(=O)O)c(=O)c2cnc(N3CCN(C(=S)Nc4ccccc4F)CC3)nc21` is 31%; for `N#Cc1c(NC(=O)c2ccco2)sc2c1CCC2` it is 41%.
The figure for `N#Cc1c(NC(=O)c2ccccc2)sc2c1CCC2` is 94% (inactive); for `Cn1nccc1C(=O)Nc1sc2c(c1C#N)CCCC2` it is 71% (inactive).
For `CC1CCc2c(sc(NC(=O)c3ccc([N+](=O)[O-])o3)c2N)C1` (stereo not drawn), the remaining enzyme activity is 110% (inactive).
The figure for `CCn1cc(C(=O)O)c(=O)c2cnc(N3CCN(C(=S)Nc4ccccc4C)CC3)nc21` is 40%; for `CCn1cc(C(=O)O)c(=O)c2cnc(N3CCN(C(=S)Nc4ccccc4OC)CC3)nc21` it is 26%; for `CCn1cc(C(=O)O)c(=O)c2cnc(N3CCN(C(=S)NC(C)c4ccccc4)CC3)nc21` (stereo not drawn) it is 1%.
As to `CCn1cc(C(=O)O)c(=O)c2cc(F)c(N3CCN(C(=S)Nc4ccccc4C(F)(F)F)CC3)cc21`, the remaining enzyme activity is 45%.
Then `CC1CCc2c(sc(NC(=O)c3cccs3)c2C#N)C1` (stereo not drawn), with 89% (inactive); and `N#Cc1c(NC(=O)c2ccc(-c3ccccc3[N+](=O)[O-])o2)sc2c1CCCC2`, with 120% (inactive); and `COC(=O)c1c(-c2cccc(C)c2)csc1NC(=O)c1cnccn1`, with 88% (inactive).
Then `CCn1cc(C(=O)O)c(=O)c2cnc(N3CCN(C(=S)Nc4ccc(F)cc4)CC3)nc21`, with 19%.
For the molecule `CC1(C)Cc2c(sc(NC(=O)c3ccco3)c2C#N)CO1`, the remaining enzyme activity was 90% (inactive).
The figure for `CCn1cc(C(=O)O)c(=O)c2cnc(N3CCN(C(=S)NC(=O)c4ccco4)CC3)nc21` is 84% (inactive); for `N#Cc1c(NC(=O)c2cc(-c3ccccc3)on2)sc2c1CCCC2` it is 34%; for `COC(=O)c1c(NC(=O)c2cnccn2)sc2c1CCCC2` it is 78% (inactive).
Then `CCC(C)(C)C1CCc2c(sc(NC(=O)c3cnccn3)c2C#N)C1` (stereo not drawn), with 85% (inactive).
Then `CCn1cc(C(=O)O)c(=O)c2cnc(N3CCN(C(=S)NC4CC5CCC4C5)CC3)nc21` (stereo not drawn), with 1%.
